Reference: PubChem BioAssay
The source made the active and inactive calls.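 How the source made its calls, unless noted: active means GFP response above 150% of the DMSO level; inconclusive means fewer than 70 events counted for a yeast strain; inactive means the rest.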

Experiments:
[1] = RPL19A-GFP modulators, yeast TOR pathway, confirmation, cell-based, S. cerevisiae, flow cytometry, cherry picks, mother/daughter gates (AID 2270;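 active means GFP response below 50% of the DMSO control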); conditions: S. cerevisiae RPL19A-GFP strain, 3 h, at 10 µM, stronger effect = lower value, 100 = same GFP as DMSO wells
[2] = LAP4-GFP expression modulators in yeast, confirmation, cell-based, cherry picks, flow cytometry, mother/daughter gates (AID 2271;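 active means GFP response above 150% of the DMSO control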;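 further: ratio of sample to DMSO plate mean so 100% equals DMSO level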); conditions: S. cerevisiae LAP4-GFP strain, 3 h, at 10 µM, stronger effect = higher value, 100 means same as DMSO control
In short: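 System: GFP-fusion yeast strain; Incubation: compound exposure 3 h at 30 °C, end-over-end rotation; Measured by: GFP by flow cytometry; Read-out: median GFP fluorescence as percent of plate-mean DMSO wells; Medium: synthetic complete (SC) yeast growth medium; Compound: single test-compound dose, 10 µM final; Benchmarks: DMSO-only negative wells, rapamycin 400 ng/mL positive wells.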

[3] = modulators of MEP2-GFP levels in yeast, confirmation, S. cerevisiae, flow cytometry GFP, cherry picks (AID 2272;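 active means GFP response above 150% of the DMSO control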;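 further: ratio of well signal to plate DMSO mean so 100% equals DMSO level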); conditions: S. cerevisiae MEP2-GFP strain, 3 h, at 10 µM, stronger effect = higher value
[4] = AGP1-GFP expression modulators, hit retest, confirmation, cell-based, flow cytometry, S. cerevisiae, cherry picks (AID 2273);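 further: median GFP channel fluorescence over the whole cell population gate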; conditions: S. cerevisiae AGP1-GFP strain, 3 h, at 10 µM
[5] = modulators of CIT2-GFP expression in yeast, confirmation, S. cerevisiae, GFP fusion, cherry picks, mother/daughter gates (AID 2274); conditions: S. cerevisiae CIT2-GFP strain, flow cytometry, 3 h, at 10 µM, stronger effect = higher value
[6] = measured here: daughter cell gate
[7] = measured here: mother cell gate
[8] = measured here: daughter cell gate response
[9] = measured here: mother cell gate response

| SMILES | GFP response vs DMSO [1] | GFP response vs DMSO [1, 6] | GFP response vs DMSO [1, 7] | GFP response relative to DMSO [2] | GFP response relative to DMSO [2, 8] | GFP response relative to DMSO [2, 9] | GFP response vs DMSO [3] | GFP response, % of DMSO [4] | GFP response, % of DMSO [5] | GFP response, % of DMSO [5, 6] | GFP response, % of DMSO [5, 7] |
| --- | --- | --- | --- | --- | --- | --- | --- | --- | --- | --- | --- |
| O=C(NCc1ccc2c(c1)OCO2)c1nc(S(=O)(=O)Cc2ccccc2F)ncc1Cl | 99.1% (inactive) | 99.3% | 97.8% | 101% (inactive) | 104% | 102% | 103% (inactive) | 100% (inactive) | 94.4% (inactive) | 94% | 96% |
| Cc1cccc(CS(=O)(=O)c2ncc(Cl)c(C(=O)NCc3ccccc3)n2)c1 | 99% (inactive) | 96.4% | 99.1% | 108% (inactive) | 108% | 108% | 100% (inactive) | 102% (inactive) | 95.2% (inactive) | 91.5% | 95.5% |
| Cc1cccc(NC(=O)CC2SC(=O)N(c3ccccc3)C2=O)c1 (stereo not drawn) | 96.6% (inactive) | 99.4% | 93% | 126% (inactive) | 128% | 126% | 109% (inactive) | 93.9% (inactive) | 104% (inactive) | 106% | 97.3% |
| COCCCN(C(=O)c1ccco1)c1nc(-c2cc(OC)ccc2OC)cs1 | 95.8% (inactive) | 96.4% | 94% | 98.9% (inactive) | 96% | 100% | 112% (inactive) | 98.4% (inactive) | 100% (inactive) | 103% | 99.3% |
| CCc1ccc(OCC(=O)NNC(=S)NC(=O)C2CC2)c(Br)c1 | 82.8% (inactive) | 97.6% | 70.1% | 204% (active) | 164% | 203% | 126% (inactive) | 90.5% (inactive) | 115% (inactive) | 110% | 105% |
| COc1ccc(N2C(=O)CC(Sc3ncn[nH]3)C2=O)c(OC)c1 (stereo not drawn) | 107% (inactive) | 112% | 102% | 172% (active) | 161% | 167% | 110% (inactive) | 102% (inactive) | 109% (inactive) | 115% | 101% |
| CCOc1cc(C(=O)N2CCN(c3ccc(C(C)=O)cc3)CC2)cc(OCC)c1OCC | 91.8% (inactive) | 91.2% | 89.8% | 126% (inactive) | 110% | 125% | 109% (inactive) | 104% (inactive) | 106% (inactive) | 105% | 105% |
| CCOC(=O)CSC1=NC(=O)/C(=C/c2ccc(Br)cc2)S1 | 96.3% (inactive) | 86.3% | 92.8% | 161% (active) | 136% | 170% | 98.8% (inactive) | 103% (inactive) | 83.5% (inactive) | 77.8% | 79.8% |
| O=C1c2ccsc2SCCN1Cc1ccc(F)cc1 | 97% (inactive) | 94.4% | 100% | 111% (inactive) | 110% | 113% | 90.5% (inactive) | 97.3% (inactive) | 100% (inactive) | 103% | 89.5% |
| COc1ccc(-c2noc(-c3cccc(Cl)c3)n2)cc1OC | 98% (inactive) | 97.3% | 97.6% | 102% (inactive) | 101% | 101% | 102% (inactive) | 96.2% (inactive) | 99.3% (inactive) | 102% | 96.8% |
| CC1CCc2c(C(=O)NCc3cccnc3)csc2C1 (stereo not drawn) | 94.2% (inactive) | 94.2% | 92.7% | 111% (inactive) | 109% | 113% | 94.7% (inactive) | 95.9% (inactive) | 87.2% (inactive) | 84.8% | 88.2% |
| COc1ccccc1-c1nnc(NC(=O)c2ccc3c(c2)OCO3)s1 | 106% (inactive) | 104% | 108% | 85.4% (inactive) | 84.8% | 89% | 97.8% (inactive) | 98.5% (inactive) | 100% (inactive) | 101% | 99.8% |
| O=C(c1c(F)cccc1F)N1CCN(c2ccccc2F)CC1 | 99.4% (inactive) | 99.1% | 98.4% | 103% (inactive) | 102% | 103% | 100% (inactive) | 92.1% (inactive) | 107% (inactive) | 106% | 106% |
| Cc1c(O)nc(SC2CC(=O)N(c3ccccc3)C2=O)[nH]c1=O (stereo not drawn) | 96.4% (inactive) | 96.5% | 96.7% | 109% (inactive) | 101% | 107% | 99.5% (inactive) | 97.1% (inactive) | 96.4% (inactive) | 98.3% | 96.8% |
| Cc1ccc(-n2nc(C)c3c(C)c(CCC(=O)O)c(C)nc32)cc1 | 102% (inactive) | 100% | 103% | 101% (inactive) | 101% | 100% | 96.8% (inactive) | 100% (inactive) | 102% (inactive) | 101% | 102% |
| Cc1cc(N)ccc1NC(=O)c1ccccc1 | 101% (inactive) | 99.6% | 102% | 98.2% (inactive) | 99.1% | 98.4% | 105% (inactive) | 103% (inactive) | 100% (inactive) | 101% | 101% |
| O=C(N/N=C/c1c(Cl)cccc1Cl)c1cccc(F)c1 | 95.6% (inactive) | 95.3% | 94% | 92.9% (inactive) | 94.4% | 93.4% | 103% (inactive) | 97.5% (inactive) | 97.2% (inactive) | 99.3% | 97.1% |

| SMILES | GFP response vs DMSO [1] | GFP response vs DMSO [1, 6] | GFP response vs DMSO [1, 7] | GFP response relative to DMSO [2] | GFP response relative to DMSO [2, 8] | GFP response relative to DMSO [2, 9] | GFP response vs DMSO [3] | GFP response, % of DMSO [4] | GFP response, % of DMSO [5] | GFP response, % of DMSO [5, 6] | GFP response, % of DMSO [5, 7] |
| --- | --- | --- | --- | --- | --- | --- | --- | --- | --- | --- | --- |
| O=C(COc1ccccc1)NNC(=S)NC(=O)c1ccccc1 | 114% (inactive) | 118% | 110% | 171% (active) | 165% | 166% | 127% (inactive) | 116% (inactive) | 108% (inactive) | 121% | 98.7% |
| O=C(c1ccc([N+](=O)[O-])o1)N(Cc1nnc(-c2ccccc2Cl)o1)C1CC1 | 99.4% (inactive) | 100% | 99.5% | 98.2% (inactive) | 99.1% | 98.4% | 99% (inactive) | 101% (inactive) | 98.8% (inactive) | 101% | 96.8% |
| CC1CCCCN1S(=O)(=O)c1ccc(C(=O)Nc2nnc(-c3ccccc3Cl)o2)cc1 (stereo not drawn) | 97.8% (inactive) | 97.9% | 98.4% | 94.1% (inactive) | 94.4% | 91.9% | 102% (inactive) | 98.3% (inactive) | 99.7% (inactive) | 101% | 98.5% |
| Cc1nnc(OCc2nc3ccccc3n2C)c2ccccc12 | 101% (inactive) | 102% | 101% | 98.8% (inactive) | 93.6% | 100% | 99.5% (inactive) | 94.3% (inactive) | 96.4% (inactive) | 96.4% | 95.6% |
| COCCN1C2=C(COC(C)(C)C2)C(=S)NC1c1ccccc1 (stereo not drawn) | 98% (inactive) | 98.9% | 99% | 94.1% (inactive) | 96% | 94% | 107% (inactive) | 99.1% (inactive) | 107% (inactive) | 108% | 108% |
| O=C(O)c1cccc(S(=O)(=O)N2Cc3ccccc3C2)c1 | 96.9% (inactive) | 97.3% | 95.9% | 106% (inactive) | 101% | 108% | 101% (inactive) | 104% (inactive) | 100% (inactive) | 99.3% | 100% |
| O=[N+]([O-])c1cc(CN2CCN(c3ccccc3)CC2)c(O)c2ncccc12 | 76.4% (inactive) | 108% | 59.5% | 161% (active) | 138% | 165% | 114% (inactive) | 78.8% (inactive) | 97.3% (inactive) | 106% | 88.2% |
| Oc1ccc(-c2csc(-c3ccccc3)n2)cc1O | 97% (inactive) | 93.2% | 96.5% | 124% (inactive) | 120% | 129% | 101% (inactive) | 96% (inactive) | 93.4% (inactive) | 93.7% | 90.8% |
| CCCN(Cc1nnc(-c2ccccc2Cl)o1)C(=O)c1cc([N+](=O)[O-])cc([N+](=O)[O-])c1 | 97.3% (inactive) | 98.4% | 96.1% | 97.7% (inactive) | 96% | 98.4% | 101% (inactive) | 98.6% (inactive) | 94.4% (inactive) | 94% | 94.9% |
| COc1ccc(CC(=O)NCc2ccccn2)cc1OC | 97.6% (inactive) | 97.8% | 98% | 93.8% (inactive) | 95.6% | 96.2% | 100% (inactive) | 100% (inactive) | 97.8% (inactive) | 96.5% | 95.5% |
| COc1cc(SSc2cc(OC)cc([N+](=O)[O-])c2N)c(N)c([N+](=O)[O-])c1 | 89% (inactive) | 78.4% | 80.4% | 265% (active) | 153% | 252% | 118% (inactive) | 124% (inactive) | 145% (inactive) | 112% | 143% |
| Cc1cccc(CSCc2ccc(C(=O)NC(C)C)o2)c1 | 101% (inactive) | 98.1% | 101% | 99.5% (inactive) | 95.9% | 99.4% | 96.8% (inactive) | 101% (inactive) | 102% (inactive) | 103% | 99.3% |
| COC(=O)c1ccccc1OCC(=O)NC1CCCCC1 | 88.9% (inactive) | 83.8% | 92.2% | 135% (inactive) | 126% | 145% | 89.9% (inactive) | 91.7% (inactive) | 84.1% (inactive) | 80.7% | 85.5% |
| CCC(CC)C(=O)Nc1cccc(/C(C)=N/NC(=O)c2ccccc2Cl)c1 | 98.6% (inactive) | 97% | 99.1% | 99.8% (inactive) | 103% | 99.3% | 102% (inactive) | 100% (inactive) | 100% (inactive) | 99.7% | 102% |
| CCCCNC(=O)c1c(O)c2cccc3c2n(c1=O)CCC3 | 98.8% (inactive) | 98.4% | 99.8% | 97.4% (inactive) | 95.6% | 100% | 100% (inactive) | 100% (inactive) | 97.8% (inactive) | 96.5% | 97.7% |
| COc1cc(NC(=O)c2c(OC)cccc2OC)ccc1NC(=O)c1cc2ccccc2o1 | 96% (inactive) | 95.5% | 96.5% | 109% (inactive) | 104% | 108% | 102% (inactive) | 95.4% (inactive) | 96.4% (inactive) | 98.3% | 93.3% |
